Calls of active or inactive are those of the source. The calls are words filed in the database; no cut-off is given here.
How the values were obtained:
[1] = Ratio of IC50 for KB-V-1 cells to IC50 for KB-3-1 cells after 16 hrs; format: functional, Homo sapiens
Method in brief: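 Mitotic arrest measured in Pgp-high KB-V-1 cells (derived from parental KB-3-1 by culture with vinblastine; >500-fold higher Pgp mRNA and protein) and in parental KB-3-1 cells. 16 h incubation, 11-point half-log dilution series. Read-out is phospho-nucleolin level. The ratio is the IC50 in KB-V-1 divided by the IC50 in KB-3-1.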

[2] = target: T1, Kinesin-like protein KIF11 (Homo sapiens, UniProt P52732); experiment: Inhibition of kinesin spindle protein
T1 sequence (P52732 whole entry): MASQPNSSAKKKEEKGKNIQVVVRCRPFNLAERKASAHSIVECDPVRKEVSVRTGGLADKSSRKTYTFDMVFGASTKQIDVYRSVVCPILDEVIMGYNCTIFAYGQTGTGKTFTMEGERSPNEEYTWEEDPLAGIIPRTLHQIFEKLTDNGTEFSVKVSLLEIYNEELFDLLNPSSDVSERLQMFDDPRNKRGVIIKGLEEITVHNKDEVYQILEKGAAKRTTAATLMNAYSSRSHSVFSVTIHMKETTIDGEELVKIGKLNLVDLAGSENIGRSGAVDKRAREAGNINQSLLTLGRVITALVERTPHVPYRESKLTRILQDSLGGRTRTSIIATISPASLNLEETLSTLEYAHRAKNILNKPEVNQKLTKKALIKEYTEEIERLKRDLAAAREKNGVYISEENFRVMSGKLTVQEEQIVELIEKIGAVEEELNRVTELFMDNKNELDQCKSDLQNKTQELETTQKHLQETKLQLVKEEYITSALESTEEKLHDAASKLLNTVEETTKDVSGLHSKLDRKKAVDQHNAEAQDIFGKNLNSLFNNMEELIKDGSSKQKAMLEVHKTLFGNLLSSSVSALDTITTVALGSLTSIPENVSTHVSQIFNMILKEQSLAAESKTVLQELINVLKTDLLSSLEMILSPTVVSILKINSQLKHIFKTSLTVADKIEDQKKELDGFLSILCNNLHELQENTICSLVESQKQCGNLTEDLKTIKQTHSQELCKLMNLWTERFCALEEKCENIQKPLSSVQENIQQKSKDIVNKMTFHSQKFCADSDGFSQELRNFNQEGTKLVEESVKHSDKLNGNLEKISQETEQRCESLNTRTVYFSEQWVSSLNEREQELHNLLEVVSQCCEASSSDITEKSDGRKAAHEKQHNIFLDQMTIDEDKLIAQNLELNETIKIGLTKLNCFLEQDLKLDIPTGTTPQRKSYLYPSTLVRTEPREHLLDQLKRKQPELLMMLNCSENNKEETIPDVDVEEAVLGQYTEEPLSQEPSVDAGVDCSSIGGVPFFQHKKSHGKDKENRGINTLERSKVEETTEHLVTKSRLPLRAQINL

[3] = Clearance in dog at 0.25 mg/kg, iv; format: ADME, organism-based, Canis lupus familiaris; design: dose 0.25 mg/kg, route intravenous; settings: in vivo
Method in brief: (§1)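 Cassette intravenous dosing in dogs, compounds given together as a DMSO solution at 0.25 mg/kg. Two dogs per dose, with the value being their average. Individual determinations fell within ±25% of the mean.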

[4] = target: Voltage-gated inwardly rectifying potassium channel KCNH2 (Homo sapiens, UniProt Q12809); experiment: Inhibition of hERG expressed in HEK cells; format: toxicity, cell-based, HEK293
Chain of Voltage-gated inwardly rectifying potassium channel KCNH2 (Q12809 whole entry): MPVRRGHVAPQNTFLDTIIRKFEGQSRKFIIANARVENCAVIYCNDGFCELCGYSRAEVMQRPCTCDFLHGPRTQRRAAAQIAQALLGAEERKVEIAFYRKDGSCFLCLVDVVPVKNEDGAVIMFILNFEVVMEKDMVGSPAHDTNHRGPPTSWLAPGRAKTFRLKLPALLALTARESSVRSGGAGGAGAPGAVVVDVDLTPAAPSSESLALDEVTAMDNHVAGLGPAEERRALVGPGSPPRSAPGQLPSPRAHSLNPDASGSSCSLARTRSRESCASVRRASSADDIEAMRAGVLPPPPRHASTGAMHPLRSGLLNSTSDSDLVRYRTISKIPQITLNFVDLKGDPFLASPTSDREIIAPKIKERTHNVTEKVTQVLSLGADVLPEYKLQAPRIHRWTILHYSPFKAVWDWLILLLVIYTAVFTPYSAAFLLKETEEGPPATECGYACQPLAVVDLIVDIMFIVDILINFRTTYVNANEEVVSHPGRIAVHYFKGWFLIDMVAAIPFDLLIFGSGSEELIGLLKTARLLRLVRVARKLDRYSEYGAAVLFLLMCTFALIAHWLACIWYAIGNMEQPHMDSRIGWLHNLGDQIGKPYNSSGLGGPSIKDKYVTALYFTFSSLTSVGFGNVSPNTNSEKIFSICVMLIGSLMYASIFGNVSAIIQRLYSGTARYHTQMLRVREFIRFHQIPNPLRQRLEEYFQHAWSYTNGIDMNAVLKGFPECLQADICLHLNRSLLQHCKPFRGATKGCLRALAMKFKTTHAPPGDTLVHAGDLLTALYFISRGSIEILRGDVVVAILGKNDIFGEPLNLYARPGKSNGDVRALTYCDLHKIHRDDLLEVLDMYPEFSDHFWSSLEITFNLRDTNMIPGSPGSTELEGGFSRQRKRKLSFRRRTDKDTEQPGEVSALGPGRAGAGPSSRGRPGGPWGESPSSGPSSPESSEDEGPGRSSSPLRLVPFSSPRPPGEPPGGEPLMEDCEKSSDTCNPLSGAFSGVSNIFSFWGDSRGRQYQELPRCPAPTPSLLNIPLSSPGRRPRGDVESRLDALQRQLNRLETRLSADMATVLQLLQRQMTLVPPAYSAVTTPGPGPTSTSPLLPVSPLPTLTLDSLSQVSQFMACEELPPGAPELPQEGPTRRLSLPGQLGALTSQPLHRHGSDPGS

[5] = Half life in dog at 0.25 mg/kg, iv; format: ADME, organism-based, Canis lupus familiaris; design: dose 0.25 mg/kg, route intravenous; settings: in vivo; method in brief: as §1
A2780 = experiment: Mitotic arrest in human A2780 cells assessed as G2/M block after 16 hrs; format: functional, cell-based; settings: A2780, 16 h
Method in brief: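 A2780 human ovarian carcinoma cells treated 16 h across a 7-point half-log dilution series. Mitosis-specific nucleolin phosphorylation read by electrochemiluminescence: total nucleolin captured on beads via anti-nucleolin antibody, phospho-nucleolin detected with a phospho-specific IgM plus ruthenium-labelled anti-mouse IgM. EC50 is the mean of at least two independent determinations.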

[6] = Solubility at pH 4; format: physicochemical; settings: buffer
Canis familiaris [7] = organism: Canis familiaris; experiment: Induction of QTc prolongation in canine cardiovascular model at 35 uM; format: functional, organism-based; settings: Canis lupus familiaris, Heart
Canis familiaris [8] = organism: Canis familiaris; experiment: Induction of QTc prolongation in canine cardiovascular model; format: functional, organism-based; settings: Canis lupus familiaris; Heart

| Compound | Ratio IC50 [1] | IC50 [2] [nM] | clearance [3] [mL/min/kg] | IC50 [4] [µM] | half-life [5] [min] | EC50 (A2780) [nM] | solubility [6] [µg/mL] | Activity (Canis familiaris [7]) | Activity (Canis familiaris [8]) |
| --- | --- | --- | --- | --- | --- | --- | --- | --- | --- |
| CC(=O)C1=NN2c3cc(F)ccc3OC[C@H]2[C@@]1(CCCN(C)C)c1ccccc1 | 2.3 | 1.6 | 52 | 5.94 | 342 | 7.4 |  |  |  |
| CC(=O)C1=NN2c3cc(F)ccc3OC[C@H]2[C@@]1(CCCN1CCNC(=O)CC1)c1ccccc1 | 3.3 | 1.5 | 15 | 17 | 144 | 6.9 |  |  |  |
| CC(=O)C1=NN2c3cc(F)ccc3OC[C@H]2[C@@]1(CCCO)c1ccccc1 | 0.6 | 5.2 |  | 18 |  | 11 |  |  |  |
| CC(=O)C1=NN2c3cc(C)ccc3OC[C@H]2[C@@]1(CCCN(C)C)c1ccccc1 | 2.3 | 1.8 | 37 | 2.4 | 498 | 6.4 |  |  |  |
| CC(=O)C1=NN2c3cc(Cl)ccc3OC[C@H]2C1(CCCN1CCOCC1)c1ccccc1 (mixture of isomers) | 1.5 | 1.8 |  | 3.3 |  | 13 |  |  |  |
| CC(=O)C1=NN2c3cc(F)ccc3OC[C@H]2[C@H]1c1ccccc1 |  | 155 |  |  |  |  |  |  |  |
| CC(=O)C1=NN2c3cc(F)ccc3OC[C@H]2[C@@]1(CCCN1CCNCC1)c1ccccc1 | 40 | 4.3 | 40 | 4.6 | 210 | 5 |  |  |  |
| CC(=O)C1=NN2c3cc(C)ccc3OC[C@H]2[C@@]1(CCCN1CCOCC1)c1ccccc1 | 1.4 | 1 |  | 6.3 |  | 11 |  |  |  |
| CC(=O)C1=NN2c3cc(F)ccc3OC[C@H]2[C@@]1(CCCN1CCOCC1)c1ccccc1 | 0.8 | 0.4 |  | 6.1 |  | 4.4 |  |  |  |
| CC(=O)C1=NN2c3cc(F)ccc3OC[C@H]2[C@@]1(CCCN1CCC(=O)N(C)CC1)c1ccccc1 | 2.6 | 0.9 | 11 | 9.6 | 234 | 4.8 |  |  |  |
| CC(=O)C1=NN2c3cc(F)ccc3OC[C@H]2[C@@]1(CCCN1CCN(C(C)=O)CC1)c1ccccc1 |  | 1.6 | 14 |  | 336 | 5 | > 4000 | inactive |  |
| CC(=O)C1=NN(c2cc(F)ccc2F)C[C@@]1(CCCN1CCN(C(C)=O)CC1)c1ccccc1 |  | 3 |  |  |  |  |  |  | Active |
| CC(=O)C1=NN2c3cc(Cl)ccc3OC[C@H]2[C@@]1(CCCN1CCN(C(C)=O)CC1)c1ccccc1 | 1.6 | 1 |  | 5.6 |  | 9 |  |  |  |
| CC(=O)C1=NN2c3cc(Cl)ccc3OC[C@H]2[C@@]1(CCCN(C)C)c1ccccc1 |  | 1 |  |  |  | 4.8 |  |  |  |
| CC(=O)C1=NN2c3cc(F)ccc3OC[C@H]2[C@@]1(CCCN)c1ccccc1 | 1.7 | 0.5 |  | 0.94 |  | 2.5 |  |  |  |
| CC(=O)C1=NN2c3ccccc3OC[C@H]2[C@H]1c1ccccc1 |  | 800 |  |  |  |  |  |  |  |

From ChEMBL document CHEMBL1139825, “Kinesin spindle protein (KSP) inhibitors. Part 7: Design and synthesis of 3,3-disubstituted dihydropyrazolobenzoxazines as potent inhibitors of the mitotic kinesin KSP” (Bioorg Med Chem Lett, 2007)
